Compound activity (PubChem BioAssay)
A selection: hits, their analogues and other compounds. The true share with any hit is near 0.72%.
mIAP activ: mouse IAP activation; muIAP, CDP-Star luminescence, 30 min; stronger effect = higher value; 1 = vehicle-only enzyme signal, 0 = enzyme-free wells; activation factor at 10 µM; 0.24% of 330,000 active; AID 2805;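 active = activation factor of at least 2 at 20 µM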
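Assay system: mouse IAP enzyme; Reagent: CDP-Star chemiluminescent phosphatase substrate; Compound: DMSO-dissolved test compounds; Incubation: 30 min, room temperature; Technique: luminescence from enzymatic CDP-Star hydrolysis; Controls: DMSO-only wells and no-enzyme negative control.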
hIAP inh: human IAP inhibition; P09923; purified IAP, CDP-Star luminescence, 30 min; inhibition, % at 10 µM; 0.12% of 330,000 active; AID 2544;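 active = inhibition reaching a set limit with compound at 10 µM in the primary screen, cut at about 35% in these data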
Target sequence (P09923 whole entry, looked up): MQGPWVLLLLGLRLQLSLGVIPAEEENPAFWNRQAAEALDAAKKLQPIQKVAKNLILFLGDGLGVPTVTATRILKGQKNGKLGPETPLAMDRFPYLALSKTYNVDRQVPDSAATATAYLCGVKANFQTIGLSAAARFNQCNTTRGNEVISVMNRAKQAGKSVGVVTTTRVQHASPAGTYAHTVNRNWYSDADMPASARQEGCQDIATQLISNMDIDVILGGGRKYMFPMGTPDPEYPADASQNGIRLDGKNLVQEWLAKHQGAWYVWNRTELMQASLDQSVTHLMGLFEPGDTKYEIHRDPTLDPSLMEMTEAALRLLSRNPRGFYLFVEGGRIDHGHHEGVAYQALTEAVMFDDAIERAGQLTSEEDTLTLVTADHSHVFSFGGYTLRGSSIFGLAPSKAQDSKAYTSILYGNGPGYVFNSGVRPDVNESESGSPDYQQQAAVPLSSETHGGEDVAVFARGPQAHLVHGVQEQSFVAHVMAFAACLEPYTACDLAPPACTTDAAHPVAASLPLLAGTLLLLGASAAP
bIAP activator: intestinal alkaline phosphatase (bovine) activation; purified bovine IAP, CDP-star luminescence, 30 min; stronger effect = higher value; fold of DMSO-control signal, blank-subtracted; activation factor at 20 µM; 0.17% of 200,000 active;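 active = activation factor of 2 or more at 20 µM, a signal rise over negative controls twice the positive control's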
hIAP act: human IAP activation. P09923. 0.16% of 330,000 active. AID 2524. purified human IAP, CDP-Star luminescence, 30 min; stronger effect = higher value; 1 = vehicle-only enzyme, 0 = enzyme-free background. activation factor at 10 µM;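 active = activation factor of the enzyme at least 2-fold when tested at 20 µM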
mIAP block: mouse IAP inhibition; purified mouse IAP, CDP-Star luminescence, 30 min; inhibition, % at 10 µM; 0.2% of 330,000 active; AID 2806;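 active = inhibition of at least 40% at 10 µM in the primary screen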
bIAP inhibitor: intestinal alkaline phosphatase (bovine) inhibition. purified bovine IAP, CDP-star luminescence, 30 min. inhibition, % at 20 µM. 190,000 tested, under 10 active;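 active = over 50% inhibition of intestinal alkaline phosphatase at 20 µM in the single-dose screen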
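Incubation: 30 min reaction at room temperature / Material: purified bovine intestinal alkaline phosphatase (IAP) enzyme / Input: enzyme at 1/65,000,000 dilution / Dosing: 20 µM single dose / Signal: CDP-star luminescence signal / Reagent: CDP-star chemiluminescent phosphatase substrate, 30 µM final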
mIAP inh conf: mouse IAP inhibition confirmation; shares compounds with mIAP block; purified mouse IAP, CDP-Star luminescence, 30 min; inhibition, % at 10 µM; 4.7% of 11,000 active;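 active = inhibition of at least 40% at 10 µM in either of the two replicates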
Hits are given with their value.

How did CCN1C(=O)/C(=C2\SC(=S)N(NC(=O)c3ccccc3O)C2=O)c2ccccc21 do in these assays?
mIAP activ: inactive; hIAP inh: inactive; hIAP act: inactive; mIAP block: 51.1; mIAP inh conf: 47.3

What do the screens show for `COc1ccc(CN2C3CCCC2CC(NC(=O)Nc2ccccc2C)C3)cc1` (centres undefined)?
mIAP activ: 3; hIAP inh: inactive; bIAP activator: inactive; hIAP act: inactive; mIAP block: inactive; bIAP inhibitor: inactive; mIAP inh conf: inactive

Results for Cc1ccc(C(=O)Nc2ccncc2)cc1[N+](=O)[O-] ?
mIAP activ: inactive; hIAP inh: inactive; hIAP act: inactive; mIAP block: inactive

How did Cc1ccc(C(=O)Nc2nc(-c3ccco3)c(-c3ccco3)s2)o1 do in these assays?
mIAP activ: inactive; hIAP inh: inactive; hIAP act: inactive; mIAP block: 64.0; mIAP inh conf: 68.4

Results for N#CC1=C(N)n2c(s/c(=C\c3ccco3)c2=O)=C(C#N)C1c1ccco1 (centres undefined) ?
mIAP activ: inactive; hIAP inh: inactive; bIAP activator: inactive; hIAP act: inactive; mIAP block: 68; bIAP inhibitor: inactive; mIAP inh conf: 88

How did O=C1C=C(c2ccc(C(=O)O)cc2)C[C@@H](c2ccc3c(c2)OCO3)C1 do in these assays?
mIAP activ: inactive; hIAP inh: inactive; hIAP act: inactive; mIAP block: inactive

What do the screens show for `C#CCOCCOCCOCCNc1nc(N2CCN(C(=O)CCCCCCCCCCNC(=O)[C@H]([C@@H](C)CC)n3cc(CCCCCN)nn3)CC2)nc(N2CCN(C(=O)CCCCCCCCCCNC(=O)[C@H]([C@@H](C)CC)n3cc(CCCCN=C(N)N)nn3)CC2)n1`?
mIAP activ: 18; hIAP inh: inactive; hIAP act: inactive; mIAP block: inactive; mIAP inh conf: inactive

What do the screens show for `COc1ccc(CCN2C(=O)CSC2=S)cc1OC`?
mIAP activ: inactive; hIAP inh: inactive; hIAP act: inactive; mIAP block: inactive

Results for O=C(NCc1ccccc1)N1CCn2c(nc3ccccc32)C1 ?
mIAP activ: inactive; hIAP inh: inactive; bIAP activator: inactive; hIAP act: inactive; mIAP block: inactive; bIAP inhibitor: inactive

Results for COc1ccc(NS(=O)(=O)c2cccc(C(=O)NNC(=O)c3ccc(C)o3)c2)cc1 ?
mIAP activ: inactive; hIAP inh: inactive; hIAP act: inactive; mIAP block: inactive

How did O=C(CSc1nnc(CCc2nc3ccccc3[nH]2)n1-c1ccccc1)NCc1ccccc1 do in these assays?
mIAP activ: inactive; hIAP inh: inactive; bIAP activator: inactive; hIAP act: inactive; mIAP block: inactive; bIAP inhibitor: inactive

Results for Cc1ccccc1-c1nnc(NC(=O)c2cc3ccccc3oc2=O)s1 ?
bIAP activator: inactive; bIAP inhibitor: inactive

How did CCC(C)C(=O)Nc1cc(C(=O)OC)cc(C(=O)OC)c1 (centres undefined) do in these assays?
mIAP activ: inactive; hIAP inh: inactive; bIAP activator: inactive; hIAP act: inactive; mIAP block: inactive; bIAP inhibitor: inactive

How did O=C1CC(=O)N(Cc2ccco2)C(=O)N1 do in these assays?
mIAP activ: inactive; hIAP inh: inactive; bIAP activator: inactive; hIAP act: inactive; mIAP block: 48.1; bIAP inhibitor: inactive; mIAP inh conf: 52.7

How did O=C(CN1C(=O)/C(=C/c2ccco2)SC1=S)NC1CCS(=O)(=O)C1 (centres undefined) do in these assays?
mIAP activ: inactive; hIAP inh: inactive; hIAP act: inactive; mIAP block: 58; mIAP inh conf: 79

Results for Cn1cnnc1SCC(=O)Nc1sc2c(c1C(N)=O)CCC2 ?
mIAP activ: inactive; hIAP inh: inactive; bIAP activator: inactive; hIAP act: inactive; mIAP block: 57.2; bIAP inhibitor: inactive; mIAP inh conf: 54.0

Results for N=C1/C(=C\c2ccc(SCc3ccco3)o2)C(=O)N=C2SC=NN12 ?
mIAP activ: inactive; hIAP inh: inactive; bIAP activator: inactive; hIAP act: inactive; mIAP block: 69; bIAP inhibitor: inactive; mIAP inh conf: 76

Results for COc1ccccc1OCC(=O)NNC(=O)CCCC(=O)NNC(=O)COc1ccccc1OC ?
mIAP activ: inactive; hIAP inh: inactive; hIAP act: inactive; mIAP block: inactive

Results for CCOC(=O)c1c(C)[nH]c(C)c1C(=O)CSc1ncccn1 ?
mIAP activ: inactive; hIAP inh: inactive; bIAP activator: inactive; hIAP act: inactive; mIAP block: inactive; bIAP inhibitor: inactive

How did O=C(O)c1cccc(S(=O)(=O)NCC2COc3ccccc3O2)c1 (centres undefined) do in these assays?
mIAP activ: inactive; hIAP inh: inactive; hIAP act: inactive; mIAP block: inactive

What do the screens show for `COc1cccc(-c2cccc(NC(=O)C3CCN(Cc4ccc(CO)o4)CC3)c2)c1`?
mIAP activ: inactive; hIAP inh: inactive; hIAP act: inactive; mIAP block: inactive

How did Cc1ccc(OCC(=O)NCCCNC(=O)c2cnccn2)cc1C do in these assays?
mIAP activ: inactive; hIAP inh: inactive; hIAP act: inactive; mIAP block: inactive

How did COc1ccccc1/C=c1\sc2nc(-c3ccccc3OC)nn2c1=O do in these assays?
mIAP activ: inactive; hIAP inh: inactive; bIAP activator: inactive; hIAP act: inactive; mIAP block: inactive; bIAP inhibitor: inactive

What do the screens show for `CCc1ccc(NC(=O)NCC2CCN(Cc3cccc(Cl)c3)CC2)cc1`?
mIAP activ: 3.09; hIAP inh: inactive; hIAP act: inactive; mIAP block: inactive; mIAP inh conf: inactive

What do the screens show for `O=C1CNC(=S)N1CCc1ccc(O)c(O)c1`?
mIAP activ: inactive; hIAP inh: inactive; hIAP act: inactive; mIAP block: 77; mIAP inh conf: 81
